ChEMBL document CHEMBL1124543, “Antiulcer agents. 4. Conformational considerations and the antiulcer activity of substituted imidazo[1,2-a]pyridines and related analogues” (1989)

Legend:
Assay type in all cases: functional
Canis familiaris [1] = test: Inhibition of histamine stimulated gastric acid secretion in adult mongrel dogs at 5 mg/kg i.v.; conditions: Canis lupus familiaris, Stomach, route intravenous
In short: (§1)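 Mongrel dogs with surgically prepared Heidenhain pouches under histamine infusion; compound given iv (0.1–5 mg/kg) 1 h after infusion start. Pouch juice collected every 30 min, volume recorded, aliquot titrated for acid; outputs summed over 3 h post-dose, compared with the same animal's control. ED50 by linear regression.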

Rattus norvegicus [2] = test: Antisecretory activity of intraperitoneally injected compound (40 mg/kg) in pylorus-ligated rat
In short: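 Rats fasted 24 h, anesthetized, pylorus ligated; compound in 2.5% Tween 80 given ip (0.5 mL/200 g) at ligation. Killed 4 h later; gastric contents volume recorded, aliquots titrated with 0.1 N NaOH for acid output. Six rats per compound, eight controls; percent inhibition computed, Student's t test.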

Canis familiaris [3] = test: Inhibition of histamine stimulated gastric acid secretion in adult mongrel dogs at 8 mg/kg compound administered perorally; conditions: Canis lupus familiaris, Stomach, route oral
In short: (§2)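 Heidenhain pouch mongrel dogs receiving histamine infusion; compound given orally by gavage 1 h after infusion began. Acid output from 30-min collections (volume, titrated aliquot) summed for 3 h after dosing, each dog its own control. ED50 derived by linear regression from percent inhibition across doses.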

Rattus norvegicus [4] = test: Effective dose inhibiting ethanol-induced lesions was determined 1 h, after oral administration of absolute ethanol in rat
In short: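 Rats fasted and water-deprived 20 h; compound in 0.4% methylcellulose/saline given orally (1–30 mg/kg) 30 min before oral absolute ethanol (1 mL). Killed 1 h after ethanol; stomach opened along greater curvature, linear hemorrhagic lesion lengths summed per stomach. ED50 for lesion inhibition by regression analysis.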

Canis familiaris [5] = test: Inhibition of histamine stimulated gastric acid secretion in adult mongrel dogs at 2 mg/kg i.v.; conditions: Canis lupus familiaris, Stomach, route intravenous; in short: as §1
Canis familiaris [6] = test: Inhibition of histamine stimulated gastric acid secretion in adult mongrel dogs at 4 mg/kg administered perorally; conditions: Canis lupus familiaris, Stomach, route oral; in short: as §2
Canis familiaris [7] = test: Inhibition of histamine stimulated gastric acid secretion in adult mongrel dogs at 1 mg/kg i.v.; conditions: Canis lupus familiaris, Stomach, route intravenous; in short: as §1
Canis familiaris [8] = test: Inhibition of histamine stimulated gastric acid secretion in adult mongrel dogs at 2 mg/kg compound administered perorally; conditions: Canis lupus familiaris, Stomach, route oral; in short: as §2
Canis familiaris [9] = test: Effective dose required to reduce acid out put when administered perorally in dog; conditions: Canis lupus familiaris, po; in short: as §2
Canis familiaris [10] = test: Effective dose required to reduce acid out put when administered intravenously in dog;Value ranges from […]; conditions: Canis lupus familiaris, iv; in short: as §1
Canis familiaris [11] = test: Effective dose required to reduce acid out put when administered perorally in dog;Value ranges from(1.6-13.4).; conditions: Canis lupus familiaris, po; in short: as §2
Canis familiaris [12] = test: Inhibition of histamine stimulated gastric acid secretion in adult mongrel dogs at 0.1 mg/kg compound administered intravenously; conditions: Canis lupus familiaris, Stomach, route intravenous; in short: as §1
Canis familiaris [13] = test: Effective dose required to reduce acid out put when administered intravenously in dog; conditions: Canis lupus familiaris, iv; in short: as §1
Canis familiaris [14] = test: Effective dose required to reduce acid out put when administered perorally in dog;Value ranges from (2.3-58.2); conditions: Canis lupus familiaris, po; in short: as §2

`Cc1nc2c(C/C=C\c3ccccc3)cccn2c1C` showed an inhibition in vivo at 5 mg/kg (Canis familiaris [1]) of 0%, an Inhibition (Rattus norvegicus [2]) of 58% and an inhibition in vivo at 8 mg/kg (Canis familiaris [3]) of 0%. The ED50 (Rattus norvegicus [4]) was 5.5 mg/kg.

In the case of `Cc1nc2c(C/C=C\c3ccccc3)cccn2c1N`, the inhibition in vivo at 5 mg/kg (Canis familiaris [1]) is reported as 20%, the Inhibition (Rattus norvegicus [2]) is reported as 4% and the inhibition in vivo at 8 mg/kg (Canis familiaris [3]) is reported as 0%. For the same compound, the ED50 (Rattus norvegicus [4]) was 6.4 mg/kg.

With `CCc1nc2c(/C=C\c3ccccc3)cccn2c1C` the Inhibition (Rattus norvegicus [2]) was 96%, the inhibition in vivo at 8 mg/kg (Canis familiaris [3]) was 21% and the inhibition in vivo at 2 mg/kg (Canis familiaris [5]) was 42%.

In the case of `Cc1nc2c(C/C=C/c3ccccc3)cccn2c1CC#N`, the inhibition in vivo at 5 mg/kg (Canis familiaris [1]) is reported as 4%, the Inhibition (Rattus norvegicus [2]) is reported as 27% and the ED50 (Rattus norvegicus [4]) is reported as 12 mg/kg.

`Cc1nc2c(/C=C/c3ccccc3)cccn2c1CC#N` gave an inhibition in vivo at 5 mg/kg (Canis familiaris [1]) of 18%, an Inhibition (Rattus norvegicus [2]) of 18% and an inhibition in vivo at 8 mg/kg (Canis familiaris [3]) of 2%. The ED50 (Rattus norvegicus [4]) was 3 mg/kg and the inhibition in vivo at 2 mg/kg (Canis familiaris [5]) was 0%.

`Cc1nc2c(/C=C\c3ccccc3)cccn2c1CC#N` gave an inhibition in vivo at 4 mg/kg (Canis familiaris [6]) of 0%, an inhibition in vivo at 1 mg/kg (Canis familiaris [7]) of 79% and an Inhibition (Rattus norvegicus [2]) of 49%. For the same compound, the inhibition in vivo at 8 mg/kg (Canis familiaris [3]) was 41%, the ED50 (Rattus norvegicus [4]) was 2 mg/kg and the inhibition in vivo at 2 mg/kg (Canis familiaris [5]) was 76%.

`CCc1c(C)nc2c(/C=C\c3ccccc3)cccn12` gave an Inhibition (Rattus norvegicus [2]) of 65%, an inhibition in vivo at 8 mg/kg (Canis familiaris [3]) of 21% and an ED50 (Rattus norvegicus [4]) of 0.8 mg/kg. The inhibition in vivo at 2 mg/kg (Canis familiaris [5]) was 12%.

`Cc1nc2ccc(/C=C/c3ccccc3)cn2c1C` showed an inhibition in vivo at 5 mg/kg (Canis familiaris [1]) of 0%, an Inhibition (Rattus norvegicus [2]) of 55% and an inhibition in vivo at 8 mg/kg (Canis familiaris [3]) of 0%. The ED50 (Rattus norvegicus [4]) was 1.7 mg/kg.

`Cc1nc2c(/C=C\Cc3ccccc3)cccn2c1N` gave an inhibition in vivo at 4 mg/kg (Canis familiaris [6]) of 0%, an inhibition in vivo at 1 mg/kg (Canis familiaris [7]) of 32% and an Inhibition (Rattus norvegicus [2]) of 52%. It also gave an ED50 (Rattus norvegicus [4]) of 8.6 mg/kg.

For `Cc1nc2cc(/C=C/c3ccccc3)ccn2c1C`, the inhibition in vivo at 5 mg/kg (Canis familiaris [1]) was 0%, the Inhibition (Rattus norvegicus [2]) was 40% and the inhibition in vivo at 8 mg/kg (Canis familiaris [3]) was 0%.

Work on `Cc1nc2c(/C=C/c3ccccc3)cccn2c1C` yielded an Inhibition (Rattus norvegicus [2]) of 39%, an inhibition in vivo at 8 mg/kg (Canis familiaris [3]) of 3% and an ED50 (Rattus norvegicus [4]) of 10.4 mg/kg. The inhibition in vivo at 2 mg/kg (Canis familiaris [5]) was 26%.

In the case of `Cc1nc2c(OCc3ccccc3)cccn2c1C`, the inhibition in vivo at 4 mg/kg (Canis familiaris [6]) is reported as 0%, the inhibition in vivo at 1 mg/kg (Canis familiaris [7]) is reported as 90% and the Inhibition (Rattus norvegicus [2]) is reported as 99%. The inhibition in vivo at 8 mg/kg (Canis familiaris [3]) was 26% and the ED50 (Rattus norvegicus [4]) was 10 mg/kg.

Compound `Cc1nc2c(C#Cc3ccccc3)nccn2c1C` has an inhibition in vivo at 5 mg/kg (Canis familiaris [1]) of 0%, an Inhibition (Rattus norvegicus [2]) of 0% and an inhibition in vivo at 8 mg/kg (Canis familiaris [3]) of 11%. The ED50 (Rattus norvegicus [4]) was 3.7 mg/kg.

Compound `Cc1nc2c(/C=C\Cc3ccccc3)cccn2c1C` has an inhibition in vivo at 4 mg/kg (Canis familiaris [6]) of 13%, an inhibition in vivo at 1 mg/kg (Canis familiaris [7]) of 24% and an Inhibition (Rattus norvegicus [2]) of 96%. It also gave an inhibition in vivo at 8 mg/kg (Canis familiaris [3]) of 54%, an ED50 (Rattus norvegicus [4]) of 6.6 mg/kg and an inhibition in vivo at 2 mg/kg (Canis familiaris [5]) of 47%.

`Cc1nc2c(/C=C\c3ccsc3)cccn2c1C` gave an inhibition in vivo at 4 mg/kg (Canis familiaris [6]) of 38%, an inhibition in vivo at 2 mg/kg (Canis familiaris [8]) of 5% and an inhibition in vivo at 1 mg/kg (Canis familiaris [7]) of 64%. It also gave an ED50 (Canis familiaris [9]) of 4.8 mg/kg, an Inhibition (Rattus norvegicus [2]) of 54% and an inhibition in vivo at 8 mg/kg (Canis familiaris [3]) of 79%. For the same compound, the ED50 (Rattus norvegicus [4]) was 24 mg/kg and the inhibition in vivo at 2 mg/kg (Canis familiaris [5]) was 82%.

Work on `C/C(=C\c1ccccc1)c1cccn2c(C)c(C)nc12` yielded an Inhibition (Rattus norvegicus [2]) of 71%, an inhibition in vivo at 8 mg/kg (Canis familiaris [3]) of 29% and an ED50 (Rattus norvegicus [4]) of 5 mg/kg. For the same compound, the inhibition in vivo at 2 mg/kg (Canis familiaris [5]) was 44%.

For `Cc1nc2c3c(ccn2c1CC#N)CCC(c1ccccc1)O3` (stereo not given), the ED50 (Canis familiaris [10]) was 0.06 mg/kg, the ED50 (Canis familiaris [11]) was 3.7 mg/kg and the ED50 (Rattus norvegicus [4]) was 1.7 mg/kg.

With `Cc1nc2c(/C=C\c3ccccc3)cccn2c1N` the inhibition in vivo at 2 mg/kg (Canis familiaris [8]) was 0%, the inhibition in vivo at 5 mg/kg (Canis familiaris [1]) was 67% and the inhibition in vivo at 1 mg/kg (Canis familiaris [7]) was 66%. The Inhibition (Rattus norvegicus [2]) was 83%, the inhibition in vivo at 8 mg/kg (Canis familiaris [3]) was 4% and the ED50 (Rattus norvegicus [4]) was 23 mg/kg. For the same compound, the inhibition in vivo at 2 mg/kg (Canis familiaris [5]) was 62%.

In the case of `C/C(=C\c1cccn2c(C)c(C)nc12)c1ccccc1`, the inhibition in vivo at 4 mg/kg (Canis familiaris [6]) is reported as 17%, the inhibition in vivo at 1 mg/kg (Canis familiaris [7]) is reported as 72% and the Inhibition (Rattus norvegicus [2]) is reported as 98%. For the same compound, the inhibition in vivo at 8 mg/kg (Canis familiaris [3]) was 37% and the inhibition in vivo at 2 mg/kg (Canis familiaris [5]) was 65%.

For `Cc1nc2c(/C=C/Cc3ccccc3)cccn2c1CC#N`, the inhibition in vivo at 4 mg/kg (Canis familiaris [6]) was 53%, the inhibition in vivo at 0.1 mg/kg (Canis familiaris [12]) was 9% and the inhibition in vivo at 2 mg/kg (Canis familiaris [8]) was 43%. For the same compound, the inhibition in vivo at 5 mg/kg (Canis familiaris [1]) was 78%, the inhibition in vivo at 1 mg/kg (Canis familiaris [7]) was 69% and the ED50 (Canis familiaris [9]) was 4 mg/kg. For the same compound, the ED50 (Canis familiaris [13]) was 1 mg/kg, the inhibition in vivo at 8 mg/kg (Canis familiaris [3]) was 82% and the ED50 (Rattus norvegicus [4]) was 4 mg/kg.

In the case of `Cc1nc2c(/C=C/c3ccccc3)cccn2c1N`, the inhibition in vivo at 5 mg/kg (Canis familiaris [1]) is reported as 0%, the Inhibition (Rattus norvegicus [2]) is reported as 33% and the inhibition in vivo at 8 mg/kg (Canis familiaris [3]) is reported as 6%. For the same compound, the ED50 (Rattus norvegicus [4]) was 13 mg/kg and the inhibition in vivo at 2 mg/kg (Canis familiaris [5]) was 24%.

Work on `Cc1nc2c(/C=C\c3ccccc3)nccn2c1C` yielded an inhibition in vivo at 5 mg/kg (Canis familiaris [1]) of 0%, an Inhibition (Rattus norvegicus [2]) of 74% and an inhibition in vivo at 8 mg/kg (Canis familiaris [3]) of 0%. For the same compound, the ED50 (Rattus norvegicus [4]) was 5.2 mg/kg.

`C(=C/c1cccn2c3c(nc12)CCCC3)/c1ccccc1` was tested, and the Inhibition (Rattus norvegicus [2]) was 62%, the ED50 (Rattus norvegicus [4]) was 7.3 mg/kg and the inhibition in vivo at 2 mg/kg (Canis familiaris [5]) was 0%.

For `Cc1nc2cccc(/C=C/c3ccccc3)n2c1C`, the inhibition in vivo at 4 mg/kg (Canis familiaris [6]) was 0%, the inhibition in vivo at 5 mg/kg (Canis familiaris [1]) was 0% and the ED50 (Rattus norvegicus [4]) was 5.5 mg/kg.

With `Cc1nc2c(/C=C\c3ccccc3)cccn2c1C` the inhibition in vivo at 4 mg/kg (Canis familiaris [6]) was 37%, the inhibition in vivo at 2 mg/kg (Canis familiaris [8]) was 25% and the inhibition in vivo at 5 mg/kg (Canis familiaris [1]) was 86%. The inhibition in vivo at 1 mg/kg (Canis familiaris [7]) was 62%, the ED50 (Canis familiaris [9]) was 4.8 mg/kg and the Inhibition (Rattus norvegicus [2]) was 83%. For the same compound, the ED50 (Canis familiaris [13]) was 0.7 mg/kg, the inhibition in vivo at 8 mg/kg (Canis familiaris [3]) was 74% and the inhibition in vivo at 2 mg/kg (Canis familiaris [5]) was 76%.

`C(=C/c1cccn2c3c(nc12)CCC3)/c1ccccc1` gave an inhibition in vivo at 5 mg/kg (Canis familiaris [1]) of 8%, an Inhibition (Rattus norvegicus [2]) of 24% and an ED50 (Rattus norvegicus [4]) of 5.2 mg/kg.

`Cc1nc2c(CCc3ccccc3)cccn2c1N` showed an inhibition in vivo at 0.1 mg/kg (Canis familiaris [12]) of 26%, an ED50 (Canis familiaris [13]) of 1 mg/kg and an ED50 (Canis familiaris [14]) of 6.7 mg/kg.
